# From ChEMBL document CHEMBL1143425, “Paradoxical growth effect of caspofungin observed on biofilms and planktonic cells of five different Candida species” (2007)
# Active and inactive are the calls of the source.
# Columns and labels:
# [1] = system: Candida orthopsilosis; experiment: Antimicrobial activity against Candida orthopsilosis BR-A35 grown as planktonic cell after 48 hrs by XTT reduction assay; assay type: functional; settings: Lodderomyces orthopsilosis
# How it was run: (§1)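 Planktonic cells were tested by CLSI M27-A2 broth microdilution with caspofungin in water, incubated 48 h. XTT-menadione was added to each well, plates were held 1 h at 35°C in the dark and centrifuged, and supernatant absorbance was read at 490 nm. MIC was defined as 50% decrease in metabolic activity versus drug-free control. PG was defined as ≥20% of control activity at concentrations above MIC.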
# [2] = system: Candida parapsilosis; experiment: Antimicrobial activity against Candida parapsilosis BR-A25 grown as planktonic cell after 48 hrs by XTT reduction assay; assay type: functional; settings: Lodderomyces parapsilosis
# How it was run: (§2)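 Planktonic broth microdilution followed CLSI M27-A2, with caspofungin dissolved in water. After 48 h, XTT-menadione was added to the wells and plates were kept 1 h at 35°C in the dark. Plates were then centrifuged and supernatant A490 was read. MIC was the lowest concentration giving a 50% decrease in metabolic activity versus drug-free control. Paradoxical growth was defined as ≥20% of control activity above the MIC.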
# [3] = system: Candida metapsilosis; experiment: Antimicrobial activity against Candida metapsilosis BR-A42 grown as biofilm after 48 hrs by XTT reduction assay; assay type: functional; settings: Lodderomyces metapsilosis
# How it was run: (§3)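 Sabouraud-grown cells were shaken overnight (18 h, 120 rpm, 35°C) in RPMI 1640 with MOPS at pH 7.0, then washed and set at ~1 × 10^7 cells/ml. Attachment lasted 1.5 h at 37°C, and growth ran 24 h before challenge. Caspofungin was added in RPMI at 2–1,024 μg/ml (10 doublings) for 48 h at 35°C with shaking. XTT-menadione was read at 490 nm after 1 h at 35°C in the dark, with blank wells subtracted. MIC was taken as 50% reduction versus drug-free wells, and PG as >50% of control above MIC. Assays were run in duplicate.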
# [4] = system: Candida albicans; experiment: Antimicrobial activity against Candida albicans BR-A4 grown as planktonic cell assessed as paradoxical growth after 48 hrs by XTT reduction assay; assay type: functional, organism-based; how it was run: as §1
# [5] = system: Candida tropicalis; experiment: Antimicrobial activity against Candida tropicalis BR-A24 grown as biofilm assessed as concentration producing paradoxical growth after 48 hrs by XTT reduction assay; assay type: functional
# How it was run: (§4)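 Clinical isolates were grown overnight (18 h, 35°C, 120 rpm) in RPMI 1640 with MOPS, pH 7.0, then washed and set to ~1 × 10^7 cells/ml. Cells attached for 1.5 h at 37°C, 75 rpm, then biofilms grew 24 h. Caspofungin was given as doubling dilutions of 2–1,024 μg/ml for 48 h at 35°C, 75 rpm. Read-out was XTT-menadione in PBS, 1 h at 35°C in the dark, A490, cell-free blank subtracted. MIC was a 50% drop in activity versus drug-free; PG was >50% of control above MIC. Run in duplicate.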
# [6] = system: Candida metapsilosis; experiment: Antimicrobial activity against Candida metapsilosis BR-A41 grown as biofilm assessed as concentration producing paradoxical growth after 48 hrs by XTT reduction assay; assay type: functional; how it was run: as §3
# [7] = system: Candida orthopsilosis; experiment: Antimicrobial activity against Candida orthopsilosis BR-A39 grown as planktonic cell after 48 hrs by XTT reduction assay; assay type: functional; settings: Lodderomyces orthopsilosis; how it was run: as §2
# [8] = system: Candida metapsilosis; experiment: Antimicrobial activity against Candida metapsilosis BR-A42 grown as planktonic cell assessed as paradoxical growth after 48 hrs by XTT reduction assay; assay type: functional, organism-based; how it was run: as §1
# [9] = system: Candida parapsilosis; experiment: Antimicrobial activity against Candida parapsilosis BR-A26 grown as biofilm after 48 hrs by XTT reduction assay; assay type: functional; settings: Lodderomyces parapsilosis; how it was run: as §4
# [10] = system: Candida tropicalis; experiment: Antimicrobial activity against Candida tropicalis BR-A14 grown as planktonic cell assessed as concentration producing paradoxical growth after 48 hrs by XTT reduction assay; assay type: functional
# How it was run: (§5)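 Planktonic broth microdilution followed CLSI M27-A2, with caspofungin dissolved in water. After 48 h, XTT-menadione was added to each well and plates were incubated 1 h at 35°C in the dark. Cells were pelleted by centrifugation and the supernatant was read at 490 nm. MIC was the lowest concentration giving a 50% drop in metabolic activity versus the drug-free control. PG was ≥20% of drug-free activity above the MIC.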
# [11] = system: Candida metapsilosis; experiment: Antimicrobial activity against Candida metapsilosis BR-A44 grown as planktonic cell after 48 hrs by XTT reduction assay; assay type: functional; settings: Lodderomyces metapsilosis; how it was run: as §1
# [12] = system: Candida orthopsilosis; experiment: Antimicrobial activity against Candida orthopsilosis BR-A34 grown as biofilm after 48 hrs by XTT reduction assay; assay type: functional; settings: Lodderomyces orthopsilosis
# How it was run: (§6)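 Isolates were grown on Sabouraud agar (30°C, 24 h), then overnight in RPMI 1640 with MOPS, pH 7.0, at 35°C with shaking. Cells were washed and set to ~1 × 10^7 cells/ml, attached 1.5 h at 37°C, and grown 24 h. Biofilms were then exposed to caspofungin in 10 twofold dilutions (2–1,024 μg/ml) for 48 h at 35°C with shaking. Read-out was XTT-menadione, 1 h, 35°C, dark, A490, cell-free blank subtracted. MIC was the 50% drop in activity versus drug-free control. Tested in duplicate.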
# [13] = system: Candida metapsilosis; experiment: Antimicrobial activity against Candida metapsilosis BR-A44 grown as biofilm after 48 hrs by XTT reduction assay; assay type: functional; settings: Lodderomyces metapsilosis; how it was run: as §3
# [14] = system: Candida orthopsilosis; experiment: Antimicrobial activity against Candida orthopsilosis BR-A35 grown as biofilm after 48 hrs by XTT reduction assay; assay type: functional; settings: Lodderomyces orthopsilosis; how it was run: as §6
# [15] = system: Candida parapsilosis; experiment: Antimicrobial activity against Candida parapsilosis 22019 grown as biofilm assessed as concentration producing paradoxical growth after 48 hrs by XTT reduction assay; assay type: functional; how it was run: as §3
# [16] = system: Candida orthopsilosis; experiment: Antimicrobial activity against Candida orthopsilosis BR-A37 grown as planktonic cell assessed as concentration producing paradoxical growth after 48 hrs by XTT reduction assay; assay type: functional; how it was run: as §1
# [17] = system: Candida metapsilosis; experiment: Antimicrobial activity against Candida metapsilosis BR-A43 grown as planktonic cell after 48 hrs by XTT reduction assay; assay type: functional; settings: Lodderomyces metapsilosis; how it was run: as §1
# [18] = system: Candida tropicalis; experiment: Antimicrobial activity against Candida tropicalis BR-A8 grown as biofilm after 48 hrs by XTT reduction assay; assay type: functional; how it was run: as §6
# [19] = system: Candida parapsilosis; experiment: Antimicrobial activity against Candida parapsilosis BR-A30 grown as biofilm assessed as paradoxical growth after 48 hrs by XTT reduction assay; assay type: functional, organism-based; how it was run: as §4
# [20] = system: Candida orthopsilosis; experiment: Antimicrobial activity against Candida orthopsilosis BR-A33 grown as biofilm after 48 hrs by XTT reduction assay; assay type: functional; settings: Lodderomyces orthopsilosis; how it was run: as §6
# [21] = system: Candida tropicalis; experiment: Antimicrobial activity against Candida tropicalis BR-A18 grown as planktonic cell assessed as paradoxical growth after 48 hrs by XTT reduction assay; assay type: functional, organism-based; how it was run: as §5
# [22] = system: Candida albicans; experiment: Antimicrobial activity against Candida albicans BR-A7 grown as biofilm after 48 hrs by XTT reduction assay; assay type: functional; how it was run: as §6
# [23] = system: Candida albicans; experiment: Antimicrobial activity against Candida albicans BR-A1 grown as planktonic cell assessed as paradoxical growth after 48 hrs by XTT reduction assay; assay type: functional, organism-based; how it was run: as §1
# [24] = system: Candida parapsilosis; experiment: Antimicrobial activity against Candida parapsilosis BR-A27 grown as biofilm after 48 hrs by XTT reduction assay; assay type: functional; settings: Lodderomyces parapsilosis; how it was run: as §4
# [25] = system: Candida orthopsilosis; experiment: Antimicrobial activity against Candida orthopsilosis BR-A33 grown as planktonic cell after 48 hrs by XTT reduction assay; assay type: functional; settings: Lodderomyces orthopsilosis; how it was run: as §1
# [26] = system: Candida tropicalis; experiment: Antimicrobial activity against Candida tropicalis BR-A14 grown as biofilm assessed as paradoxical growth after 48 hrs by XTT reduction assay; assay type: functional, organism-based; how it was run: as §4
# [27] = system: Candida albicans; experiment: Antimicrobial activity against Candida albicans BR-A2 grown as planktonic cell assessed as concentration producing paradoxical growth after 48 hrs by XTT reduction assay; assay type: functional; how it was run: as §1
# [28] = system: Candida metapsilosis; experiment: Antimicrobial activity against Candida metapsilosis BR-A44 grown as biofilm assessed as concentration producing paradoxical growth after 48 hrs by XTT reduction assay; assay type: functional; how it was run: as §3
# [29] = system: Candida metapsilosis; experiment: Antimicrobial activity against Candida metapsilosis BR-A41 grown as planktonic cell after 48 hrs by XTT reduction assay; assay type: functional; settings: Lodderomyces metapsilosis; how it was run: as §1
structure (smiles),measurement,setting,value
CC[C@H](C)C[C@H](C)CCCCCCCCC(=O)N[C@H]1C[C@@H](O)[C@@H](NCCN)NC(=O)[C@@H]2[C@@H](O)CCN2C(=O)[C@H]([C@H](O)CCN)NC(=O)[C@H]([C@H](O)[C@@H](O)c2ccc(O)cc2)NC(=O)[C@@H]2C[C@@H](O)CN2C(=O)[C@H]([C@@H](C)O)NC1=O [CASPOFUNGIN],MIC,[1],1 µg/mL
same,MIC,[2],2 µg/mL
same,MIC,[3],2 µg/mL
same,Activity,[4],Active
same,Activity,[5],8 µg/mL
same,Activity,[6],16 µg/mL
same,MIC,[7],2 µg/mL
same,Activity,[8],inactive
same,MIC,[9],256 µg/mL
same,Activity,[10],8 µg/mL
same,MIC,[11],2 µg/mL
same,MIC,[12],2 µg/mL
same,MIC,[13],2 µg/mL
same,MIC,[14],2 µg/mL
same,Activity,[15],16 µg/mL
same,Activity,[16],32 µg/mL
same,MIC,[17],2 µg/mL
same,MIC,[18],2 µg/mL
same,Activity,[19],Active
same,MIC,[20],2 µg/mL
same,Activity,[21],Active
same,MIC,[22],2 µg/mL
same,Activity,[23],Active
same,MIC,[24],256 µg/mL
same,MIC,[25],1 µg/mL
same,Activity,[26],Active
same,Activity,[27],16 µg/mL
same,Activity,[28],16 µg/mL
same,MIC,[29],2 µg/mL
